# Assay results gathered from unrelated publications.
# Compare with care: the assays were run in different laboratories.
# Read-out: cell growth or viability
Structure (SMILES),cell line,method,tested at,time,viability
CC(C)(C)c1cnc(CSc2cnc(NC(=O)C3CCN(CCCCCSc4cccc5c4CN(C4CCC(=O)NC4=O)C5=O)CC3)s2)o1 (stereo not shown),HH,CCK-8,10 nM,,93.5%
CC(=O)Nc1ccc(/C(C)=N/N=c2\sc(C(C)=O)nn2-c2ccc(C)cc2)cc1,HepG2,MTT,2.5 µM,,99.4%
CC(C)(C)c1cnc(CSc2cnc(NC(=O)C3CCN(CCCCSc4cccc5c4C(=O)N(C4CCC(=O)NC4=O)C5=O)CC3)s2)o1 (stereo not shown),HH,CCK-8,0.5 µM,,0%
CC(=NNC(=O)c1cccnc1)c1ccc(Nc2nnc(-c3ccc(Cl)cc3)c3ccccc23)cc1,HepG2,MTT,5 µM,24 h,3.2%
CC(C)(C)c1cnc(CSc2cnc(NC(=O)C3CCN(CCCCCCCCSc4cccc5c4C(=O)N(C4CCC(=O)NC4=O)C5=O)CC3)s2)o1 (stereo not shown),HH,CCK-8,0.5 µM,,0%
CC(=NNC(=O)c1ccccc1Br)c1ccc(Nc2nnc(-c3ccc(Cl)cc3)c3ccccc23)cc1,HepG2,MTT,0.312 µM,24 h,85.4%
CC(=NNC(=O)COc1ccc2c(C)c(Cc3ccccc3)c(=O)oc2c1C)c1ccc(Br)cc1,HepG2,MTT,1.6 µg/mL,,54.8%
CC(=O)c1nn(-c2ccc(C)cc2)/c(=N/N=C(\C)c2ccc(NC(=O)c3ccccc3)cc2)s1,HepG2,MTT,10 µM,,6.81%
CC(C)(C)c1cnc(CSc2cnc(NC(=O)C3CCN(CCCCCCCSc4cccc5c4C(=O)N(C4CCC(=O)NC4=O)C5=O)CC3)s2)o1 (stereo not shown),HH,CCK-8,10 nM,,99.5%
CC(=O)c1nn(-c2ccccc2Cl)/c(=N/N=C(\C)c2ccc(NC(=O)c3ccccc3)cc2)s1,HepG2,MTT,78 nM,,71.7%
CC(=NNC(=O)c1ccccc1)c1ccc(Nc2nnc(-c3ccc(Cl)cc3)c3ccccc23)cc1,HepG2,MTT,0.625 µM,24 h,48.7%
CCOC(=O)c1nn(-c2cccc(Cl)c2)/c(=N/N=C(\C)c2ccc(NC(=O)c3ccccc3)cc2)s1,HepG2,MTT,10 µM,,3%
CC(=NNC(=O)c1ccccc1Cl)c1ccc(Nc2nnc(-c3ccc(Cl)cc3)c3ccccc23)cc1,HepG2,MTT,2.5 µM,24 h,4.78%
